Assay outcomes from PubChem BioAssay.
UCH37 inh – blocks the human deubiquitinase UCH37 | 330,000 compounds, 0.33% hits | purified proteasome/UCH37, Ub-AMC cleavage fluorescence | Q9Y5K5 | AID 588478 | inhibition, % (no concentration beside the values);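 active = mean inhibition over replicate wells above about 20%, limit read from the data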;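 also: 0% = compound-free wells with enzyme and 100% = wells lacking proteasome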
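assay system = human UCH37 enzyme supplied as purified proteasome complex | amount = proteasome at 0.15 nM in the dispensed enzyme solution | schedule = 30 min compound-proteasome preincubation then 25 min substrate reaction, room temperature | measured by = fluorescence, ex 355 nm, em 460 nm | benchmarks = no-proteasome wells (full inhibition) and compound-free wells (no inhibition)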
NLRP3 yeast inh – blocks the NALP3 inflammasome reconstituted in yeast; Yeast reconstituted NLRP3/ASC/caspase-1, beta-gal luminescence, 24 h; AID 2825; 330,000 compounds, 0.39% hits; inhibition, % at 10 µM;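 active = inhibition of 50% or more; inactive = inhibition below 50%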;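 also: plate controls were induced DMSO wells for no effect and uninduced yeast grown without galactose for full effect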
Calb FLC – C. albicans growth modulation with fluconazole; growth inhibition, % (test concentration not listed); C. albicans CaCi-2 + fluconazole, Alamar Blue growth, 48 h; 300,000 compounds, 0.57% hits;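 active = growth inhibition above about 58% in most replicates, limit read from the data, passing the limit was not always enough; inconclusive = exactly half the replicates above a set limit; inactive = most replicates below a set limit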;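 also: all wells also contain fluconazole at 8 µg/ml as a sub-toxic cotreatment; 0% = median of DMSO wells and 100% = median of geldanamycin control wells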
NALP1 inh – NALP1 inhibition; S. cerevisiae NALP1/ASC/caspase-1 growth, X-gal OD620, 72 h; 280,000 compounds, 0.61% hits; AID 2071; inhibition, % at 10 µM; in the data active = inhibition mostly above about 24%, no sharp cut-off; inactive = mostly below about 32%
ALR H2O2 inh – human ALR oxidase inhibition via reduced H2O2 | P55789 | 290,000 compounds, 3.8% hits | purified ALR, DTT oxidation, H2O2 HRP-luminol luminescence | inhibition, % (no concentration beside the values);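 active = mean replicate inhibition above about 79%, with every replicate also reaching it, limit read from the data; inconclusive = only one of the two criteria met; inactive = mean below limit and not every replicate reaching it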
Target sequence (P55789 whole entry, looked up): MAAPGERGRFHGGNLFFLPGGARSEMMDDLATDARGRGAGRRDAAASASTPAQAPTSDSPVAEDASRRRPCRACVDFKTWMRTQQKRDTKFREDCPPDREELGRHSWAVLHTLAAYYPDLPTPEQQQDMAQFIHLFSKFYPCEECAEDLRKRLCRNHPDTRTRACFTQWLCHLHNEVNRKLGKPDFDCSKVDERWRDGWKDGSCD
ATG4B inh – blocks human ATG4B protease cleavage of LC3 substrate. Q9Y4P1. ATG4B cleavage of LC3-PLA2, NBD-HPC fluorescence, 1 h. inhibition, % at 8.33 µM. AID 504462. 340,000 compounds, 0.51% hits; in the data active = inhibition above about 40%
Target sequence (Q9Y4P1 whole entry, looked up): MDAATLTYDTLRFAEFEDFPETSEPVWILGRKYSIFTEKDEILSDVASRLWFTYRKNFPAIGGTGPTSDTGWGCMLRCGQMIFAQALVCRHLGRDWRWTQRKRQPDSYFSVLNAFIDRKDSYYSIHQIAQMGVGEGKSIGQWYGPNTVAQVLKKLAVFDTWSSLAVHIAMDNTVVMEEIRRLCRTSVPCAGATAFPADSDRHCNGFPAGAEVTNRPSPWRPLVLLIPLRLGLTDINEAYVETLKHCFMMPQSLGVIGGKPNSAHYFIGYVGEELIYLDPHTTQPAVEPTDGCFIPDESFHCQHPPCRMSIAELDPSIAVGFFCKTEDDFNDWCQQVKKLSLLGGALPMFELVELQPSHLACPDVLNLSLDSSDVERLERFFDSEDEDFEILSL
An asterisk follows results filed as active; i = inactive; u = inconclusive; x = no result given. The list is not random: actives were taken first. Their share in the collection is about 4.8%.

SMILES	UCH37 inh	NLRP3 yeast inh	Calb FLC	NALP1 inh	ALR H2O2 inh	ATG4B inh
Fc1ccc(-c2csc(=S)[nH]2)cc1	6	-3	-29	2	20	0
O=[N+]([O-])c1ccc(NC(=S)NCCc2ccccc2)cc1	2	35	-28	34	-9	-9
O=C(/C=C/c1ccc2c(c1)OCCO2)c1ccccc1	7	28	3	-1	x	-6
COC(=O)[C@H](Cc1ccccc1)NC(=O)N1CCCCC1	5	7	0	x	-29	-4
Oc1c(CN2CCCCC2)cc(Br)c2cccnc12	8	44	-28	58*	x	-1
Cc1ccc(-c2nc(CSCC(=O)N3CCOCC3)c(C)o2)cc1	2	4	4	-6	99*	-9
O=C(NCC1CCCO1)c1ccc2c(c1)N(Cc1ccc(F)cc1)CCS2 (stereo not given)	i	12	7	14	99*	4
CC(C)OC(=O)Cn1cnc2ccc(Br)cc2c1=O	1	8	-4	8	89*	-2
CCCCn1c(=O)c(-c2ccccc2)c(O)c2ccccc21	3	20	62	4	24	2
COc1ccc(OC)c(NC(=O)C2CCN(S(=O)(=O)c3cccs3)CC2)c1	-1	2	-1	39*	25	1
Nc1nc2ccc(O)cc2s1	x	21	30	9	99*	-13
Cc1c(NC(=S)NN=C/C=C/c2ccc([N+](=O)[O-])cc2)c(=O)n(-c2ccccc2)n1C	8	x	x	x	x	x
CN1C(=O)c2ccccc2NC(=O)[C@]12O[C@@H]2c1cccc(O)c1	-3	3	0	-16	99*	7
Cc1ccc(S(=O)(=O)Nc2nc3ccccc3nc2Nc2cccc(S(=O)(=O)N3CCCC3)c2)cc1	-75	5	0	7	x	-9
COc1ccc(C(CCNCc2ccc(F)cc2)c2ccc(F)cc2)cc1 (stereo not given)	1	35	9	68*	-10	7
CC(CC(=O)NC1CCCCC1)=NNC(=O)c1ccccn1	2	x	x	x	x	x
O=C(O)c1ccc(N/N=C/c2c[nH]c3ccccc23)cc1	x	7	-6	1	98*	7
CCN(CC)c1ccc(C=NNc2nc(C)cc(C)n2)cc1	12	x	x	x	x	x
O=C(Cc1n[nH]c(=O)[nH]c1=O)NN=Cc1cccc(Cl)c1	4	x	x	x	x	x
CCCN1C(=O)S/C(=C/c2ccc(N3CCOCC3)o2)C1=O	8	25	45	11	99*	-18
O=C(c1ccoc1)N1CCCC(Nc2ccc(F)c(F)c2)C1 (stereo not given)	4	23	-5	19	59	-1
O=c1n(CCCN2CCN(c3cccc(Cl)c3)CC2)nc2ccccn12	-19	24	x	22	93*	-9
O=C(c1ccc(Br)cc1)C(CN1CCOCC1)c1ccccc1 (stereo not given)	4	20	1	39*	12	4
COc1ccc(NC2CCCN(C(=O)c3ccc(C(C)=O)cc3)C2)cc1 (stereo not given)	1	19	-7	2	98*	-2
CCN(CC)S(=O)(=O)c1cccc(-c2csc(C)n2)c1	2	10	19	x	97*	-1
SMILES	UCH37 inh	NLRP3 yeast inh	Calb FLC	NALP1 inh	ALR H2O2 inh	ATG4B inh
Cc1ccc(C=NNS(=O)(=O)c2ccccc2)o1	2	x	x	x	x	x
Cn1c(=O)c2c(nc(N/N=C/c3cccs3)n2Cc2ccccc2)n(C)c1=O	x	16	u	26	96*	11
S=c1[nH]nc(Cc2noc3ccccc23)n1-c1ccccc1	1	13	2	-17	86*	-2
Cc1cc(C)nc(N/N=C/C2=C(N3CCOCC3)C(=C/c3ccccc3)/CC2)n1	x	8	0	-10	27	-14
O=C(/C=C/c1ccco1)NCC1OCCc2ccccc21 (stereo not given)	2	24	-2	13	98*	18
CC1=CC(=NNC(=O)c2cccs2)CC(C)(C)C1	-1	x	x	x	x	x
CN(C)c1ccc(-c2ccncc2)cc1	x	x	x	15	x	x
Cc1cc(C)cc(N=Cc2c(O)c3ccccc3oc2=O)c1	-480	1	17	4	-6	3
Cc1ccc[n+](CC(=O)/C=C2\N(C)c3ccccc3C2(C)C)c1	20*	15	1	42	-50	30
COc1ccccc1/C=C/C=NNC(=O)c1cnccn1	18	x	x	x	x	x
O=S(=O)(NN=Cc1cccnc1)c1ccccc1	6	x	x	x	x	x
CCN(CC)S(=O)(=O)c1cnccc1N1CCN(c2cccc(Cl)c2)CC1	3	11	12	54*	7	-5
Cc1cc(C)c(S(=O)(=O)NCc2ccncc2)c(C)c1	2	17	15	39*	-3	-7
Cc1ccc(C(=NO)c2oc3c(C)c4oc(=O)cc(C)c4cc3c2C)cc1	-62	x	x	x	x	x
Cc1ccc(O)c(N=NC2=C(O)CC(C)(C)CC2=O)c1	16	33	85*	16	11	12
Cc1cc(C=Nn2cnnc2)c(C)n1-c1ccc(OCc2ccc(Cl)cc2)cc1	0	x	x	x	x	x
CCOC(=O)N1CCC(NC(=O)CS(=O)Cc2nc(-c3ccc(OC)c(OC)c3)oc2C)CC1 (stereo not given)	2	-10	-2	6	100*	-1
COc1cc(/C=N/NC(=O)c2ccc(CSc3nc4ccccc4[nH]3)cc2)ccc1O	x	-19	5	-18	99*	-13
Cc1cccc(-c2cnn(-c3cccc([N+](=O)[O-])c3)c2N)c1	1	36	2	10	92*	11
CC12CCC(=O)N1C(C(=O)Nc1ccc(F)c(Cl)c1)CS2 (stereo not given)	1	1	0	x	2	3
CCc1ccc(NC(=O)CSc2nc(O)cc(=O)n2C2CCCC2)cc1	10	18	36	3	99*	7
Nc1c(S(=O)(=O)c2ccccc2)c2nc3ccccc3nc2n1CCN1CCOCC1	-217	5	88*	23	0	-11
O=P(C(=NO)Sc1ccccc1)(N1CCOCC1)N1CCOCC1	2	x	x	x	x	x
Cc1ccc(NC2CCCN(C(=O)c3cccc4nccnc34)C2)cc1C (stereo not given)	0	2	-1	14	88*	-5
O=C(CSCC(=O)Nc1ccccc1)N/N=C/c1c(O)ccc2ccccc12	x	16	113*	-14	5	-30
O=C(Nc1ccccc1)NC1CCS(=O)(=O)C1 (stereo not given)	1	18	-3	-11	-1	-9
Cc1ccc2occ(C=NNC(=O)[C@@H](N)Cc3ccccc3)c(=O)c2c1	-34	x	x	x	x	x
COc1ccc2c(c1)c(C(=O)NN=Cc1ccc(Cl)cc1)c(C)n2C	0	x	x	x	x	x
NC(=NOC(=O)CCCC(=O)O)c1ncc(C(F)(F)F)cc1Cl	0	x	x	x	x	x
CCOC(=O)C(Sc1nn(C)c(=S)s1)C(C)=O (stereo not given)	7	3	-2	14	94*	-7
